Columns and labels:
[1] = Selectivity index, ratio of CC50 for human Akata cells to EC50 for Epstein-Barr virus infected in human Akata cells; type: toxicity, cell-based; settings: read-out: Ratio CC50/EC50
In short: (§1)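 EC50 is the concentration that reduces virus replication by 50%. CC50 is the concentration giving 50% loss of viability in uninfected cells. Both are calculated by linear regression analysis. The selectivity index is CC50 divided by EC50.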

[2] = Selectivity index, ratio of CC50 for human CEM-SS cells to EC50 for Human immunodeficiency virus 1 infected in human CEM-SS cells; type: toxicity, cell-based; settings: read-out: Ratio CC50/EC50; in short: as §1
[3] = Cytotoxicity against human Akata cells assessed as cell viability by XTT assay; type: cell-based; in short: as §1
[4] = Cytotoxicity against human CEM-SS cells assessed as cell viability by XTT assay; type: cell-based; in short: as §1
Human gammaherpesvirus 4 = assay: Antiviral activity against Epstein-Barr virus infected in human Akata cells assessed as virus induced cytopathic effects by XTT assay; type: functional, organism-based; settings: human gammaherpesvirus 4, Akata; in short: as §1
[5] = tested on: Human immunodeficiency virus 1; assay: Antiviral activity against Human immunodeficiency virus 1 infected in human CEM-SS cells assessed as virus induced cytopathic effects; type: functional, organism-based; settings: Human immunodeficiency virus 1, CEM-SS; in short: as §1

| Structure (SMILES) | selectivity ratio [1] | selectivity ratio [2] | CC50 [3] [µM] | CC50 [4] [µM] | EC50 (Human gammaherpesvirus 4) [µM] | EC50 [5] [µM] |
| --- | --- | --- | --- | --- | --- | --- |
| O=c1[nH]c(=O)n(Cc2ccc(Cl)cc2Cl)cc1NCCc1ccccc1 | > 1.5 | > 2.34 | > 100 | > 100 | 67.2 | 42.7 |
| O=c1[nH]c(=O)n(Cc2ccc(Cl)cc2Cl)cc1NCc1ccccc1 | 2.4 | > 1.8 | 96.3 | > 100 | 39.6 | 54.6 |
| Cc1cc(C)cc(Cn2cc(NCc3ccccc3)c(=O)[nH]c2=O)c1 | – | 17.8 | – | 168 | – | 9.5 |
| O=c1[nH]c(=O)n(Cc2cccc(Oc3ccccc3)c2)cc1Nc1ccccc1 | > 43 | – | > 100 | > 100 | 2.3 | > 100 |
| Cc1ccc(Nc2cn(Cc3ccc(Cl)cc3Cl)c(=O)[nH]c2=O)cc1 | 2.1 | – | 92.3 | – | 43.3 | – |
| O=c1[nH]c(=O)n(Cc2cccc(Cl)c2)cc1Nc1ccccc1 | > 5 | – | > 100 | – | 20 | – |
| Cc1cc(C)cc(Cn2cc(Nc3ccccc3)c(=O)[nH]c2=O)c1 | < 4.8 | > 16.8 | 96.2 | > 200 | > 20 | 11.9 |
| Cc1cccc(Cn2cc(Nc3ccccc3)c(=O)[nH]c2=O)c1 | > 1 | > 4.5 | > 100 | > 200 | 99.1 | 44.7 |
| Cc1ccccc1Cn1cc(Nc2ccccc2)c(=O)[nH]c1=O | > 8.3 | – | > 100 | > 100 | 12 | > 100 |
| O=c1[nH]c(=O)n(Cc2ccccc2)cc1Nc1ccccc1 | – | – | – | > 100 | – | > 100 |
| O=c1[nH]c(=O)n([C@H]2CO[C@@H](CO)O2)cc1I | > 3030 | – | > 100 | – | 0.033 | – |
| Cc1cn([C@H]2C[C@H](N=[N+]=[N-])[C@@H](CO)O2)c(=O)[nH]c1=O [ZIDOVUDINE] | – | > 125 | – | > 1 | – | 0.008 |
